# Assay results pooled from the literature.
# Lines come from different studies, so protocols differ.
# Action: inhibitor
# CHEK1: Serine/threonine-protein kinase Chk1 (CHEK1, Homo sapiens, UniProt O14757)
# SLC6A3: Sodium-dependent dopamine transporter (SLC6A3, Homo sapiens, UniProt Q01959)
# PRMT1: Protein arginine N-methyltransferase 1 (PRMT1, Homo sapiens, UniProt Q99873)
SMILES,target,effect on,method,pH,IC50
COC(=O)Cc1ccc2c(c1)NC(=O)c1cc(C)c(-c3ccc([N+](=O)[O-])c(OC)c3)cc1N2,CHEK1,enzyme activity,,,49.4 nM
COc1ccc(S(=O)(=O)ON=C2C=C(C)C(=O)C(C)=C2)cc1,"Histone acetyltransferase KAT2A (KAT2A, Homo sapiens, UniProt Q92830)",enzyme activity,radiometric,,33900 nM
COc1cc(NC(=O)CCCCCCC(=O)O)c(Cl)cc1NC(=O)Nc1cnc(C#N)cn1,CHEK1,enzyme activity,,,57.9 nM
Clc1ccc(CC2CCN(CCCCn3nnnc3C(c3ccccc3)c3ccccc3)CC2)cc1Cl,SLC6A3,transporter uptake,,,488 nM
COC(=O)C1CCCN1C(=O)c1ccc2c(c1)NC(=O)c1ccc(-c3ccc(O)c(OC)c3)cc1N2 (centres unmarked),CHEK1,enzyme activity,,,128 nM
COCCNC(=O)Nc1ccc2nc(-c3cccs3)c(-c3cccs3)nc2c1,"Acetyl-coenzyme A synthetase, cytoplasmic (ACSS2, Homo sapiens, UniProt Q9NR19)",enzyme activity,absorbance,,~600 nM
Cc1ccc(C(=O)Nc2ccc(Oc3cc4cnn(C)c4cc3-c3cn[nH]c3)c(F)c2)c(=O)n1-c1ccc(F)cc1,"Discoidin domain-containing receptor 2 (DDR2, Homo sapiens, UniProt Q16832)",enzyme activity,radiometric,,41 nM
CO[C@H]1O[C@H](COS(=O)(=O)O)[C@@H](O[C@@H]2O[C@@H](C(=O)O)[C@@H](O[C@H]3O[C@H](COS(=O)(=O)O)[C@@H](O[C@@H]4O[C@H](C(=O)O)[C@@H](O[C@H]5O[C@H](COS(=O)(=O)O)[C@@H](O)[C@H](O)[C@H]5NS(=O)(=O)O)[C@H](O)[C@H]4O)[C@H](OS(=O)(=O)O)[C@H]3NS(=O)(=O)O)[C@H](O)[C@H]2OS(=O)(=O)O)[C@H](O)[C@H]1NS(=O)(=O)O,"Coagulation factor XI (F11, Homo sapiens, UniProt P03951)",enzyme activity,absorbance,pH 7.4,> 360000 nM
CC(C)N(C(=S)SSC(=S)N(C(C)C)C(C)C)C(C)C,"Tyrosine-protein phosphatase non-receptor type 22 (PTPN22, Homo sapiens, UniProt Q9Y2R2)",enzyme activity,fluorescence,pH 6.5,7000 nM
Nc1ncnc2c1ncn2[C@@H]1O[C@H](CN(CC[C@H](N)C(=O)O)Cc2ccc3ccccc3c2)[C@@H](O)[C@H]1O,PRMT1,enzyme activity,,,> 50000 nM
COc1ccc2c(Oc3ccc4c(C(=O)Nc5ccccc5N)cccc4c3)ccnc2c1,"Ephrin type-B receptor 4 (EPHB4, Homo sapiens, UniProt P54760)",enzyme activity,,,> 500 nM
CC(C)n1nnc(-c2cc(O)cc(Nc3ncnn4ccc(CN5CCC(N)CC5)c34)c2)n1,"AP2-associated protein kinase 1 (AAK1, Homo sapiens, UniProt Q2M2I8)",enzyme activity,,,0.2 nM
Oc1ccc(-c2ccc(-c3[nH]nc4c3Cc3cc(O)ccc3-4)cc2)cc1,CHEK1,enzyme activity,,,5.9 nM
N=C(NCCCSC[C@H]1O[C@@H](n2cnc3c(NCCCc4ccccc4)ncnc32)[C@H](O)[C@@H]1O)NC1CCC1,PRMT1,enzyme activity,fluorescence,,249 nM
Fc1ccc(C(c2ccc(F)cc2)c2nnnn2CCCCN2CCC(Cc3ccc(Cl)c(Cl)c3)CC2)cc1,SLC6A3,transporter uptake,,,608 nM
CC(C)C1=CC[C@H]2C(=C1)CC[C@@H]1[C@]2(C)CCC[C@@]1(C)C(=O)O,"ATP-citrate synthase (ACLY, Homo sapiens, UniProt P53396)",enzyme activity,,,> 20000 nM
COc1cc2c(cc1OCc1ccncc1)Nc1cc(-c3ccc([N+](=O)[O-])c(OC)c3)ccc1C(=O)N2,CHEK1,enzyme activity,,,5.17 nM
Clc1ccc(C(c2ccccc2)c2nnnn2CCCCN2CCC(Cc3ccc(Cl)c(Cl)c3)CC2)cc1 (centres unmarked),SLC6A3,transporter uptake,,,550 nM
COc1cc(-c2ccc3c(c2)N(C)c2ccccc2NC3=O)ccc1[N+](=O)[O-],CHEK1,enzyme activity,,,1640 nM
C#CCNC(=N)NCCCSC[C@H]1O[C@@H](n2cnc3c(NCCCc4ccccc4)ncnc32)[C@H](O)[C@@H]1O,PRMT1,enzyme activity,fluorescence,,2090 nM
